Screening data deposited in PubChem by several laboratories.
A selection: hits, their analogues and other compounds. The true share with any hit is near 2.7%.
CSN inh: blocks human CSN-mediated cullin deneddylation; AID 651999; actives 0.38% (n = 360,000); inhibition, % at 12.5 µM; Purified CSN, SCF-Nedd8-OG deneddylation, fluorescence polarization; Q92905;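 active means pattern-corrected inhibition above about 35%, with an unprinted fluorescence ratio check between 0.5 and 1.5, limit read from the data, passing the limit was not always enough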
Target sequence (Q92905 whole entry, looked up, one chain of several): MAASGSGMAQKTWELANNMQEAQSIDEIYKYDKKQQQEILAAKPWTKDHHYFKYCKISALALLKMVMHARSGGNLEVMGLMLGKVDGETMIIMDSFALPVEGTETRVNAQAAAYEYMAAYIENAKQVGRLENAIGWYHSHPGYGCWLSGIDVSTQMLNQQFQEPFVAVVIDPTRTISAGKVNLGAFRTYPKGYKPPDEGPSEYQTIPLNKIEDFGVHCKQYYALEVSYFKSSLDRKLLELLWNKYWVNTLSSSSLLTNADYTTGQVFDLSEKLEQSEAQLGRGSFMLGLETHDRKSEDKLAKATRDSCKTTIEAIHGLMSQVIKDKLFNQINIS
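Assay system: HEK293T-derived human Csn5 enzyme; quantity: 0.24 nM enzyme; medium: Tris/NaCl/DTT buffer, pH 7.5; also added: substrate SCFSkp2-Nedd8OG, 10 nM; doses: 12.5 µM compound; schedule: 90 min reaction at room temperature; signal: FP; read-out: % inhibition of substrate cleavage by Csn5; benchmarks: substrate-only high control, full reaction low control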
NadD inh: NadD (S. aureus) enzyme inhibition. actives 0.78% (n = 360,000). purified NadD enzyme, colorimetric absorbance read-out. inhibition, % at 20 µM; in the data active means inhibition above about 26%
Rpn11 block: Rpn11 (human) deubiquitinase inhibition; actives 0.59% (n = 360,000); human 26S proteasome, Ub4-pepOG fluorescence polarization; 20S core pre-blocked with epoxomicin; inhibition, % at 20 µM; AID 588493; O00487;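 active means inhibition at 20 µM, scaled to each plate's controls, above about 33%, limit read from the data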
HNF4A DNA FP: change in binding of human HNF4 alpha to DNA | HNF4a-FITC DNA binding, fluorescence polarization, 1 h | actives 0.3% (n = 360,000) | activity change, % at 10 µM | AID 1224865; in the data active means activity change above about 30%, passing the limit was not always enough
PP1 counter: counter-screen for PP5 inhibitors: inhibitors of human PP1-alpha; P62136; purified PP1alpha, OMFP fluorescence; inhibition, % at 6.7 µM; actives 0.9% (n = 320,000); AID 2235;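 active means inhibition above the mean inhibition of all tested compounds plus 3 SD, computed separately for each screening campaign, cut at about 15% in these data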
TPT1 inhibitor: inhibitors of Candida albicans tRNA 2'-phosphotransferase TPT1 | recombinant caTPT1, FP RNA substrate dephosphorylation | inhibition, % at 5 µM | actives 0.81% (n = 300,000) | AID 1962;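 active means inhibition above the mean of all tested compounds plus 3 SD, set per screening campaign, cut at about 24% in these data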
TPT1 inh confirm: TPT1 (C. albicans) inhibition, confirmation; shares compounds with TPT1 inhibitor; recombinant caTPT1, fluorescence polarization, RNase T1 coupled; inhibition, % at 5 µM; actives 74% (n = 2,400);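 active means inhibition above the primary screen limit, the mean inhibition of all tested compounds plus 3 SD, cut at about 25% in these data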
RNase T1 counter: RNase T1 inhibition in TPT1 counter-screen; actives 83% (n = 2,400); inhibition, % at 5 µM; RNase T1 cleavage, fluorescence polarization, 1536-well; AID 2153; shares compounds with TPT1 inhibitor;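 active means inhibition above the solvent-only control well mean plus 3 SD, limit set per screening run, cut at about 23% in these data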;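 further: inhibitors block cleavage so intact labeled substrate keeps polarization high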
Target sequence (P00651 whole entry, looked up): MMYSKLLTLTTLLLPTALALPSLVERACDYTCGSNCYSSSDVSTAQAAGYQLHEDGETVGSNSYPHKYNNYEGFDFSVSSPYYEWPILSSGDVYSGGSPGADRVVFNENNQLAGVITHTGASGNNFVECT
Each line names hits and unclear results; the compound was inactive in the other large screens (follow-up assays come after a bar, where shown); ! = not confirmed by another sample.

CN(C)C(=O)c1ccc2c(c1[N+](=O)[O-])C(=O)c1ccccc1C2=O	none
Oc1c(/C=C/C=C/C=Nc2ccccc2)sc(=S)n1Cc1ccccc1	NadD inh 32, HNF4A DNA FP 43, TPT1 inhibitor 43 (not shown: Rpn11 block) | TPT1 inh confirm 28 | RNase T1 counter 39
CN=c1scc(-c2ccccc2F)n1/N=C/c1ccc[nH]1	TPT1 inhibitor 50 | TPT1 inh confirm 27 | RNase T1 counter 36
CCOc1ccc(N(CC)C(=O)CCS(=O)(=O)c2cccc3nonc23)cc1	none
CCOc1ccc(C2=C/C(=C/c3cccnc3)C(=O)O2)cc1	TPT1 inhibitor 83 | TPT1 inh confirm 69 | RNase T1 counter 78
COc1ccc(/C=C/C(=O)C2C(=O)C=C(C)OC2=O)cc1O (centres undefined)	TPT1 inhibitor 25 | TPT1 inh confirm inactive | RNase T1 counter 30
CC1(C)CC(Cc2ccccc2C(F)(F)F)N(C(=O)OC(C)(C)C)C1 (centres undefined)	none (no result: NadD inh, Rpn11 block, PP1 counter, TPT1 inhibitor)
COc1ccc(CNC(=O)CN(C(=O)c2csnn2)c2ccc3c(c2)OCCO3)cc1	none
O=[N+]([O-])C(/C=C(\Cl)[N+](=O)[O-])=C(N1CCCCC1)N1CCCCC1	TPT1 inhibitor 35 | TPT1 inh confirm 42 | RNase T1 counter 58
CCOc1cccc(/C=N/NS(=O)(=O)c2ccc(C)c([N+](=O)[O-])c2)c1O	TPT1 inhibitor 94 | TPT1 inh confirm inactive | RNase T1 counter inactive
CC(C)(C)C(=O)Nc1nc2c(s1)CN(Cc1ccccc1)CC2	none
Cc1ccc(NC(=S)Nc2cccc3cnccc23)c(C)c1	none
COc1ccc(C2C(C#N)=C(N)N(c3sc4c(c3C#N)CCCC4)C3=C2C(=O)CC(C)(C)C3)cc1OC (centres undefined)	TPT1 inhibitor 28 | TPT1 inh confirm inactive | RNase T1 counter inactive
Cc1cc(C)cc(C(=O)NC(CC(N)=O)c2ccc(NC3CCCCCCCCCCC3)c([N+](=O)[O-])c2)c1 (centres undefined)	TPT1 inhibitor 48 | TPT1 inh confirm inactive | RNase T1 counter inactive
C1=CC2=NC34CCCCC3CC3=C(CCCC3)N4C2=CC1=NC1CCCCC1 (centres undefined)	none
O=C(Cn1cnc2ccccc21)N/N=C/c1cccc([N+](=O)[O-])c1	TPT1 inhibitor 36 | TPT1 inh confirm inactive | RNase T1 counter inactive
C=CCn1c(SCC(=O)NC2(C)CCS(=O)(=O)C2)nc2ccccc21 (centres undefined)	none (no result: PP1 counter, TPT1 inhibitor)
Cc1cc(C)c(C(=O)CN2C(=O)C(=O)N(C3CCCC3)C2=O)cc1C	none (no result: TPT1 inhibitor)
O=C(CCN1C(=O)/C(=C/c2cccs2)SC1=S)N1CCCCC1	TPT1 inhibitor 33 | TPT1 inh confirm 34 | RNase T1 counter 46
Cc1ccc(-n2nc3c(N4CCC(C(=O)NCc5ccccc5C)CC4)nnc(C)c3c2C)cc1	PP1 counter 15.8 (not shown: Rpn11 block)
COc1ccc(CCNC(=O)C/C(C)=N/NC(=O)c2ccc([N+](=O)[O-])cc2Cl)cc1OC	none
O=C(c1ccc(C(F)(F)F)cc1)N1CCC(=O)N([C@H](COCc2ccc(Cl)cc2)Cc2ccccc2)CC1	none (no result: Rpn11 block, PP1 counter, TPT1 inhibitor)
CNc1ccc(Br)cc(C(=O)/C=C/c2cc(OC)ccc2OC)c1=O	TPT1 inhibitor 66 | TPT1 inh confirm 63 | RNase T1 counter 76
Cc1cc2nc(-c3ccccc3)c(CC(C)(C)C)n2c(C)c1Br	none (no result: PP1 counter, TPT1 inhibitor)
COc1ccc(C(CNC(=O)c2ccc(OCc3csc(C)n3)cc2)N2CCCC2)cc1 (centres undefined)	none (no result: PP1 counter, TPT1 inhibitor)
S=C(NCCN1CCOCC1)N/N=C/c1c2ccccc2cc2ccccc12	TPT1 inhibitor 38 (not shown: Rpn11 block) | TPT1 inh confirm 46 | RNase T1 counter 58
C/C=C(\C)C(=O)Nc1cccc(C2=NOC3(C2)C[C@@H](C(N)=O)N(C(=O)c2ccccc2C(=O)c2ccccc2)C3)c1 (some centres undefined)	none
Cc1cc(C(=O)NCC(=O)Nc2c(C)cccc2C)c(C)o1	none
COCCn1c2nc(=O)n(-c3ccccc3)c(=O)c-2nc2ccccc21	none (no result: PP1 counter, TPT1 inhibitor)
COC(=O)c1ccc2c(c1)C(=O)/C(=C/c1ccc(O)cc1)O2	TPT1 inhibitor 28 | TPT1 inh confirm inactive | RNase T1 counter 28
